# A selection: hits, their analogues and other compounds. The true share with any hit is near 1.3%.
# DDE Tn7 FP inh: inhibitors of Tn7 peptide binding to fibrin DD(E), primary screen, biochemical, fluorescence polarization, human fibrin, Tn7 probe; FP displacement of FITC-Tn7 peptide from fibrin DD(E); 0% = median of compound wells per plate; inhibition, % at 8.3 µM; Fibrinogen beta chain (Homo sapiens), P02675; 370,000 tested, 0.13% active;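 active = inhibition above the mean of compounds falling within the control limits plus 3 SD of them, cut at about 14% in these data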
# Target sequence (P02675 whole entry, looked up): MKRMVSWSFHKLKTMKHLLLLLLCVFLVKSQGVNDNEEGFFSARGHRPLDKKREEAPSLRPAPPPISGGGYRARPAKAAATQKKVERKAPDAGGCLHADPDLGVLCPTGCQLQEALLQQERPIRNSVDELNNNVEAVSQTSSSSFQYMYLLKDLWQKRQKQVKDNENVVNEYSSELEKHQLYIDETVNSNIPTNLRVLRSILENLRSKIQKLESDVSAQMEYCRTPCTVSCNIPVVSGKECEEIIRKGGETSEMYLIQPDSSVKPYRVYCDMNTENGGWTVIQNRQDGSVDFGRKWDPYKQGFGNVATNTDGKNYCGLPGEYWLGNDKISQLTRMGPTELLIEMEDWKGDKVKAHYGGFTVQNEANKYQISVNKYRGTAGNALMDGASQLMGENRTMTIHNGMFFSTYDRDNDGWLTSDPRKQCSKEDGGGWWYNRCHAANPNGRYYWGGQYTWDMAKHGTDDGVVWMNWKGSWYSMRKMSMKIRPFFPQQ
#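 Assay system: Human clot-derived fibrin DD(E) complex | Buffer or medium: Tris/NaCl/CaCl2 buffer, pH 7.8 | Repeats: One replicate per compound | Benchmarks: Aha-Tn7 high control | Measure: % inhibition scaled between sample-field median and high-control FP | Schedule: 10 min plus 3 h, room temperature | Signal: Fluorescence polarization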
# CRFBP-R2 block: antagonists of CRF-BP/CRF-R2 complex, primary screen, cell-based, HEK293, calcium dye fluorescence, uHTS | inhibition, % at 11.8 µM | 350,000 tested, 0.59% active | AID 588475, 2011 | CRF-induced calcium fluorescence;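 active = inhibition of the ligand-induced calcium signal above about 50% at the single tested concentration, limit read from the data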
# DDE Tn6 FP inh: inhibitors of Tn6 peptide binding to fibrin DD(E), primary screen, biochemical, fluorescence polarization, human fibrin, Tn6 probe; AID 720509, 2013; 370,000 tested, 0.21% active; inhibition, % at 8.3 µM; Fibrinogen beta chain (Homo sapiens), P02675; Fibrin DD(E) TRITC-Tn6 fluorescence polarization displacement;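 active = inhibition above a per-campaign cutoff: mean of compounds within control limits plus 3 SD, cut at about 15% in these data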
# CRFR2-BP ag: agonists of CRF-BP/CRF-R2 complex, primary screen, cell-based, HEK293, calcium dye fluorescence, uHTS | calcium dye fluorescence (FLIPR); percent of saturating CRF peptide response | CRF-binding protein / CRF receptor 2 complex (human) | 350,000 tested, 0.46% active | activation, % at 13.2 µM;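 active = activation of at least 50%, plus an integration ratio under a set limit after plate pattern correction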
# A number is an active result; . = inactive; / = no result shown.
SMILES,DDE Tn7 FP inh,CRFBP-R2 block,DDE Tn6 FP inh,CRFR2-BP ag
CCS(=O)(=O)c1ncc(Cl)c(C(=O)Nc2ccccc2OC)n1,.,.,.,.
COc1ccc(S(=O)(=O)N2CCCCCC2)cc1C(=O)N(C)Cc1ccc(Cl)cc1Cl,.,.,.,104.2
COc1ccc(-c2ccnc(SCC(=O)N3CCN(c4ccccc4)CC3)n2)cc1,.,61,.,.
CCOc1ccc(/C=C(\C#N)C(=O)Nc2cccnc2)cc1,.,.,.,.
O=C(OCCN1C(=O)c2cccc3c(N4CCOCC4)ccc(c23)C1=O)c1ccc(Cl)cc1,.,.,.,366
C=CCCC(=O)N1CCC(C(=O)NC2CCCc3ccccc32)CC1 (stereo not given),.,/,.,/
Cc1cc(/C=C2/C(=O)N(C)C(=S)N2C)ccc1N1CCCC1,.,.,.,80.8
COC(=O)[C@]12C[C@H](CC(=O)NCc3ccc(C)o3)C(=O)N(Cc3ccc(Cl)cc3Cl)C1=C[C@H](C1CCCC1)O[C@@H]2C,.,/,.,/
CC(=O)Nc1ccc(N/C(N)=N/c2nc(C)cc(C)n2)cc1,.,.,.,.
CC(C)(C)c1ccc(-c2nnc(SCC(=O)Nc3ccc(S(=O)(=O)Nc4nccs4)cc3)n2Cc2ccco2)cc1,.,/,.,/
CC1C(=O)C(C)C(c2cccs2)NC1c1cccs1 (stereo not given),.,57,.,.
CC(=O)Nc1ccc(NC(=O)c2nc(S(=O)(=O)Cc3cccc(C)c3)ncc2Cl)cc1,.,73,.,.
CCOc1ccc(N/C(N)=N/c2nc(C)cc(C)n2)cc1,.,.,.,140.9
C#CCN1CC(N(C)CCOC(=O)c2ccc([N+](=O)[O-])cc2)CS1(=O)=O (stereo not given),.,/,.,/
O=C(O)c1ccccc1-c1ccc(/C=C/c2cc(C(F)(F)F)[nH]c(=O)n2)o1,.,.,.,169.5
NC(=Nc1ccccc1)Nc1ccccc1,.,.,.,146.9
Cc1ccc2c(c1)[C@H]1[C@H](CO2)[C@H](c2ccccc2)[C@]2(C)C(=O)N(Cc3ccc(Cl)cc3)CC(=O)N12,.,.,.,.
Cc1cccc(-c2cc3nc(-c4ccccc4)cc(=O)n3[nH]2)c1,.,.,.,.
O=C(NC1CCCCC1)c1cccc2c1C(=O)c1ccc(N3CCC(Cc4ccccc4)CC3)cc1S2(=O)=O,.,.,.,58
Cc1ccc(NC(=O)/C(C#N)=N/Nc2ccc(C(=O)O)cc2)c(C)c1,.,.,.,.
Cc1cc([N+](=O)[O-])ccc1NCc1ccccc1[N+](=O)[O-],.,91,.,.
Cn1c(C(=O)NCCc2ccccc2)cc(=O)n(C)c1=O,.,71.0,.,.
COc1ccc(CN(CCN2CCOCC2)C(=O)c2cccc(F)c2)cc1OC,.,/,.,/
CC(=O)Oc1ccc2c(c1)O/C(=C\c1ccncc1)C2=O,/,.,/,127
O=c1c2cc(Br)ccc2nc(-c2ccc(Cl)cc2)n1O,.,.,.,72.7
SMILES,DDE Tn7 FP inh,CRFBP-R2 block,DDE Tn6 FP inh,CRFR2-BP ag
C[n+]1ccc2[nH]c3ccccc3c2c1,.,/,.,/
Cc1ccc(-n2nnnc2SCC(=O)Nc2cccnc2Cl)cc1,.,53,.,.
Cc1cccc(C)c1NC(=O)c1sccc1SCc1cccc(C(F)(F)F)c1,/,71,/,.
CCc1cc2cc(C)cc(C)c2nc1SCC(=O)N1CCN(C(=O)c2ccco2)CC1,.,52,.,.
CC1=CC(C)(C)N2C(=O)C3(C(C#N)=C(N)OC4=C3C(=O)CCC4)c3c(C)c(C)cc1c32 (stereo not given),.,.,.,.
Cc1nc2ccc(S(=O)(=O)NCC(=O)N(C)Cc3ccc(F)cc3)cc2s1,.,/,.,/
COc1cccc(-n2nc(C#N)c(Cl)cc2=O)c1,.,74,.,.
C[C@H]1COc2cc(Br)ccc2S(=O)(=O)N1Cc1cn(CCC2OCCO2)nn1,.,/,.,/
N#CC1=C(N)Oc2cc(O)c(Cl)cc2C1c1cccnc1 (stereo not given),.,.,.,.

# Source: PubChem BioAssay (several laboratories)
